Source: PMC3518043 (Biochemistry, 2012)

What was measured:
Type in all cases: binding
histone H3 N-terminus = assay: overall signal intensity in histone peptide array / peptide screens; conditions: both peptide screens; at the same molar concentrations
[1] = test system: histone H3 tail peptide (1-12); assay: 1H,15N HSQC NMR titration with H3 peptide; conditions: 0.1 mM 15N-labeled PHD1-2; H3 (1-12)
Procedure, shortened: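 15N-labelled CHD5 PHD1-2 expressed in E. coli BL21(DE3) pLysS grown in 15NH4Cl minimal medium and induced with 0.5 mM IPTG. GST fusion purified on glutathione agarose and tag cleaved with PreScission protease. Buffer was 20 mM Tris pH 6.8, 150 mM NaCl, 3 mM DTT. 1H,15N HSQC spectra of 0.1 mM protein recorded at 600 MHz with increasing amounts of H3 (1-12) peptide.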

[2] = test system: unmodified histone H3 N-terminus (first eleven amino acids); assay: Amplified Luminescent Proximity Homogeneous Assay; conditions: 10 μM protein, only biotin- or only 6×His-peptide
Procedure, shortened: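 Recombinant CHD5 PHD constructs and H3 (1-11) peptides carrying either a 6×His tag or biotin were diluted in StabilCoat buffer to final 10 μM protein and 1 μM peptide. Mixtures shaken 30 min at ambient temperature. Donor and acceptor beads added at 15 μg/mL each (working), then shaken 30 min in the dark. Emission read at 570/100 nm with ALPHA filters.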

[3] = test system: histone H3 combinatorial peptide library; assay: on-bead 5,000-member combinatorial histone H3 library screen; conditions: for occurrence of peptides with high methylation at H3K4 (me2/3) / occurrence of peptides with low methylation at H3K4 (K4unmod and K4me): PHD1-2 screen
Procedure, shortened: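 One-bead-one-peptide H3 combinatorial library (5,000 members) incubated sequentially with GST-tagged PHD fingers, GST-specific primary antibody, biotinylated secondary antibody, then streptavidin-alkaline phosphatase for bead detection.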

[4] = test system: immobilized histone H3 (1-11); assay: surface plasmon resonance
[5] = bivalent binding model (bivalent analyte), pH 7.5

B1: PHD1-2: tandem PHD-fingers of CHD5 (338-468), GST fusion in pGEX-KG; tag cleaved for SPR and NMR (protein)
chain: YETDHQDYCEVCQQGGEIILCDTCPRAYHLVCLDPELEKAPEGKWSCPHCEKEGIQWEPKDDDDEEEEGGCEEEEDDHMEFCRVCKDGGELLCCDACPSSYHLHCLNPPLPEIPNGEWLCPRCTCPPLKGK
modifications: left off: GST, end not stated, kept
- overall signal intensity compared to either domain alone (histone H3 N-terminus): notably higher
- binding events in NMR titration [1]: two distinct binding events
- ALPHA signal with either functionalized peptide alone [2]: no signal above background
- occurrence of unmodified lysine-4 among positive beads ([3]; H3K4unmod, MALDI-TOF identification): 44 out of 90
- occurrence of H3T3 phosphorylation among positive beads ([3]; H3T3ph): 0 out of 90
- occurrence of H3T6 phosphorylation among positive beads ([3]; H3T6ph): 0 out of 90
- occurrence of peptides with high methylation at H3K4 (me2/3) ([3]; all peptides): 13%
- occurrence of peptides with low methylation at H3K4 (K4unmod and K4me) ([3]; all peptides): 74%
- occurrence of peptides with high methylation at H3K4 (me2/3) ([3]; peptides also containing R2me2a or R2me2s): 6%
- occurrence of peptides with low methylation at H3K4 (K4unmod and K4me) ([3]; peptides only containing Rme2a/s at H3R2): 91%
- increase in affinity (lower Kd) compared with PHD1 and PHD2 alone ([4]; 1:1 Langmuir model): 4-11 fold
- off-rate kd ([4]; 1:1 Langmuir model, biotinylated H3 (1-11) on SA chip, pH 7.5): 0.00348 ± 5e-05 s⁻¹
- ka1 [4, 5]: 324 ± 11 M⁻¹ s⁻¹
- ka2 [4, 5]: 2.9×10^−5 ± 1×10^−6 1/RUs
- kd1 [4, 5]: 0.120 ± 0.005 s⁻¹
- kd2 [4, 5]: 0.00218 ± 3e-05 s⁻¹
- slower last off-rate (kd) compared with individual domains ([4]; last off-rate of PHD1-2 vs kd values of individual domains): 5-6 fold
